This is an account of results in ChEMBL document CHEMBL4627348, “Synthesis of (1,3,4-thiadiazol-2-yl)-acrylamide derivatives as potential antitumor agents against acute leukemia cells” (Bioorg Med Chem Lett, 2020).

Molecules are shown by their SMILES. Active and inactive are the calls of the source. The rule behind the calls is not given here.

In data set [1] the test system is RS4-11. Put plainly: Antiproliferative activity against human RS4:11 cells assessed as growth inhibition at 1 uM after 48 hrs by CCK-8 assay relative to control. It is filed as functional. The conditions noted are these: RS4-11, 48 h, read-out: GI. A digest of the protocol:
(§1)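 Positive-control reference compound run at 1 μM alongside the 20 μM screen. CCK-8 viability after 48 h exposure, inhibition ratio relative to control.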

Data set [2] relates to RS4-11. Nature of the data set: Induction of apoptosis in human RS4:11 cells assessed as late apoptotic cells at 0.5 uM after 48 hrs by Annexin-V and 7-AAD staining based flow cytometric analysis (reference value: 2.71%). It is filed as functional.
The test system of data set [3] is RS4-11. Put plainly: Induction of apoptosis in human RS4:11 cells assessed as necrotic cells at 0.5 uM after 48 hrs by Annexin-V and 7-AAD staining based flow cytometric analysis (reference value: 0.67%). It is filed as functional.
Data set [4] deals with HL-60. Put plainly: Antiproliferative activity against human HL60 cells assessed as growth inhibition at 1 uM after 48 hrs by CCK-8 assay relative to control. It is filed as functional. The conditions noted are these: HL-60, 48 h, read-out: GI. A digest of the protocol: as §1
The subject of data set [5] is RS4-11. Nature of the data set: Induction of apoptosis in human RS4:11 cells assessed as viable cells at 0.5 uM after 48 hrs by Annexin-V and 7-AAD staining based flow cytometric analysis (reference value: 94.06%). It is filed as functional. The conditions noted are these: RS4-11, 48 h, read-out: Activity.
Data set [6] has as its system RS4-11. Put plainly: Induction of apoptosis in human RS4:11 cells assessed as early apoptotic cells at 0.5 uM after 48 hrs by Annexin-V and 7-AAD staining based flow cytometric analysis (reference value: 2.56%). Format: functional.
Data set [7] has as its system RS4-11. Nature of the data set: Induction of apoptosis in human RS4:11 cells assessed as increase in cleaved PARP protein expression at 2.5 to 40 uM after 48 hrs by Western blot analysis. It is filed as functional, cell-based. The method in brief:
(§2)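 RS4;11 cells treated 48 h at concentrations from 2.5 to 40 μM, DMSO as negative control. Western blot for full-length PARP (116 kDa) and cleaved PARP (89 kDa), plus cleaved caspase-3 and cleaved caspase-9.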

The test system of data set [8] is RS4-11. Nature of the data set: Antiproliferative activity against human RS4:11 cells assessed as growth inhibition after 48 hrs by CCK-8 assay. The conditions noted are these: RS4-11, 48 h. Format: functional, cell-based.
Data set [9] concerns RS4-11. Put plainly: Antiproliferative activity against human RS4:11 cells assessed as growth inhibition at 20 uM after 48 hrs by CCK-8 assay relative to control. It is filed as functional. The settings on record: RS4-11, 48 h, read-out: GI. The method in brief:
(§3)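 Single-dose screen at 20 μM in RS4;11 (human ALL), HL-60 (human promyelocytic leukemia) and HEK293T (normal-cell model). Cells exposed 48 h, viability read by CCK-8, growth inhibition ratio expressed relative to control.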

The test system of data set [10] is RS4-11. Put plainly: Induction of apoptosis in human RS4:11 cells assessed as viable cells at 40 uM after 48 hrs by Annexin-V and 7-AAD staining based flow cytometric analysis (reference value: 94.06%). It is filed as functional. The settings on record: RS4-11, 48 h, read-out: Activity.
For data set [11], the system named is RS4-11. Put plainly: Induction of apoptosis in human RS4:11 cells assessed as increase in cleaved PARP protein expression after 48 hrs by Western blot analysis. It is filed as functional, cell-based. The method in brief:
as §2

The subject of data set [12] is RS4-11. Put plainly: Induction of apoptosis in human RS4:11 cells assessed as increase in cleaved caspase-3 protein expression after 48 hrs by Western blot analysis. It is filed as functional, cell-based. The method in brief: as §2
The test system of data set [13] is RS4-11. Nature of the data set: Induction of apoptosis in human RS4:11 cells assessed as early apoptotic cells at 40 uM after 48 hrs by Annexin-V and 7-AAD staining based flow cytometric analysis (reference value: 2.56%). It is filed as functional.
Data set [14] relates to HL-60. Nature of the data set: Antiproliferative activity against human HL60 cells assessed as growth inhibition after 48 hrs by CCK-8 assay. The settings on record: HL-60, 48 h. It is filed as functional, cell-based.
For data set [15], the system named is RS4-11. Nature of the data set: Induction of apoptosis in human RS4:11 cells assessed as necrotic cells at 40 uM after 48 hrs by Annexin-V and 7-AAD staining based flow cytometric analysis (reference value: 0.67%). It is filed as functional.
Data set [16] has as its system HEK-293T. Put plainly: Cytotoxicity against human HEK293T cells assessed as growth inhibition after 48 hrs by CCK8 assay. It is filed as cell-based.
Data set [17] concerns RS4-11. Put plainly: Induction of apoptosis in human RS4:11 cells assessed as PARP degradation at 2.5 to 40 uM after 48 hrs by Western blot analysis. Format: functional, cell-based. The method in brief: as §2
Data set [18] concerns HL-60. Put plainly: Antiproliferative activity against human HL60 cells assessed as growth inhibition at 20 uM after 48 hrs by CCK-8 assay relative to control. It is filed as functional. The conditions noted are these: HL-60, 48 h, read-out: GI. The method in brief:
as §3

Data set [19] relates to RS4-11. Nature of the data set: Induction of apoptosis in human RS4:11 cells assessed as late apoptotic cells at 40 uM after 48 hrs by Annexin-V and 7-AAD staining based flow cytometric analysis (reference value: 2.71%). Format: functional.
In data set [20] the test system is RS4-11. Nature of the data set: Induction of mitochondrial membrane potential loss in human RS4:11 cells at 40 uM after 48 hrs by MitoSense Red staining based fluorescence assay. Format: functional, cell-based. A digest of the protocol:
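RS4;11 cells exposed 48 h at 5–40 μM, DMSO as negative control. Stained with MitoSense Red and analysed by flow cytometry. Loss of mitochondrial membrane potential is read as a drop in Red2 fluorescence.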

Data set [21] is described as follows: (§4) Cytotoxicity against HEK293T cells assessed as growth inhibition at 20 uM after 48 hrs by CCK8 assay relative to control. The conditions noted are these: human, HEK293T cells; read-out: GI. It is filed as cell-based, HEK-293T. A digest of the protocol: as §3
The subject of data set [22] is RS4-11. Nature of the data set: Induction of apoptosis in human RS4:11 cells assessed as increase in cleaved caspase-9 protein expression after 48 hrs by Western blot analysis. Format: functional, cell-based. The method in brief:
as §2

Data set [23] concerns HEK-293T. The data set is described as §4. Format: cell-based. The settings on record: human, hek-293t, 48 h, 20 µM. The method in brief:
as §3

As to `CC1(C)CCC(CN2CCN(c3ccc(C(=O)NS(=O)(=O)c4ccc(NCC5CCOCC5)c([N+](=O)[O-])c4)c(Oc4cnc5[nH]ccc5c4)c3)CC2)=C(c2ccc(Cl)cc2)C1` [VENETOCLAX], the inhibition of growth at 1 µM in [1] is 95%; in data set [4], 98%. Besides, the Activity amounted to 83.27% in [2], 2.11% in [3] and 11.91% in data set [6]. Also, the viability at 0.5 µM in [5] stood at 2.71%.
For the compound `COc1ccc(S(=O)(=O)Oc2ccccc2/C=C(\C#N)C(=O)Nc2nnc(Cc3ccc(F)cc3)s2)cc1`, the outcome in data set [7], in [17] and in data set [20] was Active. Besides, the IC50 is 1.21 µM in data set [8], 4.05 µM in data set [14] and greater than 50 µM in data set [16]. Further, the figures for the inhibition of growth at 20 µM in data set [9] and in [18] were 76% and 100%, respectively. The viability at 40 µM in data set [10] amounted to 30.2%. Besides, the Activity entry in data set [11] is “Dose-dependent effect”; in data set [12] it was “Dose-dependent effect”; in data set [13] it was 5.88%; in [15] it was 2.07%; in data set [19], 61.84%; in [22], “Dose-dependent effect”. Moreover, the inhibition at 48 h, 20 µM in data set [21] stood at 20%.
Consider `COc1ccc(S(=O)(=O)Oc2ccccc2/C=C(\C#N)C(=O)Nc2nnc(Cc3ccc(Cl)cc3)s2)cc1`, for which the result in [7], in data set [17] and in data set [20] was Active. Further, the IC50 in data set [8] was 1.25 µM; in [14] it was 4.36 µM; in data set [16], greater than 50 µM. Also, the results for the inhibition of growth at 20 µM in data set [9] and in data set [18] were 77% and 99%, respectively. Also, in data set [10], the viability at 40 µM was 16.2%. For the same compound, the Activity result in data set [11] is “Dose-dependent effect”; in data set [12], “Dose-dependent effect”; in data set [13] it was 5%; in data set [15], 2.68%; in data set [19], 76.08%; in data set [22], “Dose-dependent effect”. In data set [21], the inhibition at 48 h, 20 µM is 26%.
For `N#C/C(=C\c1ccccc1OS(=O)(=O)c1ccc([N+](=O)[O-])cc1)C(=O)Nc1nnc(Cc2ccccc2)s1`, the inhibition of growth at 20 µM in [9] came to 57%; in data set [18] it was 20%. Also, the “growth inhibition (GI)” value in data set [23] is “Non-Toxic”.
On to `COc1ccc(-c2nnc(NC(=O)/C(C#N)=C/c3cccc(OS(=O)(=O)c4ccc(C)cc4)c3)s2)cc1`, for which the inhibition of growth at 20 µM in data set [9] was 79%; in data set [18], 73%. The “growth inhibition (GI)” value in data set [23] is listed as “Non-Toxic”.
Turning to `N#C/C(=C\c1ccccc1OS(=O)(=O)c1ccc(F)cc1)C(=O)Nc1nnc(Cc2ccc(F)cc2)s1`, the values for the inhibition of growth at 20 µM in data set [9] and in data set [18] were 59% and 13%, respectively. The “growth inhibition (GI)” value in [23] was “Non-Toxic”.
For `COc1ccc(Cc2nnc(NC(=O)/C(C#N)=C/c3ccccc3OS(=O)(=O)c3ccc(OC)cc3)s2)cc1`, the outcome in data set [7], in data set [17] and in data set [20] was Active. The IC50 in data set [8] was 0.84 µM; in [14], 3.12 µM; in data set [16], greater than 50 µM. Further, the inhibition of growth at 20 µM is 78% in data set [9] and 100% in [18]. In data set [10], the viability at 40 µM was 19.7%. Also, the Activity entry in data set [11] was “Dose-dependent effect”; in data set [12], “Dose-dependent effect”; in [13], 5.07%; in data set [15], 2.58%; in data set [19] it was 72.63%; in data set [22] it was “Dose-dependent effect”. Further, in data set [21], the inhibition at 48 h, 20 µM came to 30%.
